Published values gathered from unrelated publications.
Lines come from different studies, so protocols differ.
P2RY14: P2Y purinoceptor 14 (P2RY14, Homo sapiens, UniProt Q15391)
Nuclear receptor subfamily 4 group A member 2: Nuclear receptor subfamily 4 group A member 2 (Homo sapiens, UniProt P43354)

O=C(COc1ccccc1)N[C@@H](Cc1c[nH]c2ccccc12)C(=O)O
inhibition (P2RY14; cAMP, antagonist; HEK293; 0.1 µM): 82.7%

C#Cc1cc(-c2cc(Nc3nc(N[C@@H](C)c4ccc(F)cn4)ncc3Cl)n[nH]2)ccc1C=O
inhibition (Tyrosine-protein kinase JAK3 (JAK3, Homo sapiens, UniProt P52333); enzyme activity, inhibitor; 0.2 µM): 82.1%

COc1ccc2oc(-c3ccc4nc(N)oc4c3)c/c(=N\c3ccccc3NC(=O)CCN)c2c1
remaining binding (TGF-beta receptor type-1 (TGFBR1, Homo sapiens, UniProt P36897); binding; 1 µM): 111%

C[C@H](NC(=O)C(=O)Nc1ccccc1C(C)(C)C)C(=O)N[C@@H](CC(=O)O)C(=O)COc1c(F)c(F)cc(F)c1F
kinact/KI (Caspase-1 (CASP1, Homo sapiens, UniProt P29466); enzyme activity, inhibitor): 2.42e+06 M⁻¹ s⁻¹

NC/C(=C\F)COc1cccc(Cn2c(=S)[nH]c(=O)c3[nH]cnc32)c1
remaining activity (Eosinophil peroxidase (Homo sapiens, UniProt P11678); enzyme activity, inhibitor; 10 µM): 90.7%

CCC(=O)NS(=O)(=O)c1ccc(-c2c(-c3ccccc3)noc2C)cc1
ΔTm (Nuclear receptor subfamily 4 group A member 2; thermal stability, DSF; 100 µM): -1.15 °C

O=C(COc1ccc(Cl)cc1)N[C@@H](Cc1c[nH]c2ccccc12)C(=O)O
inhibition (P2RY14; cAMP, antagonist; HEK293; 0.1 µM): 47.6%

CCN(CC)Cc1cc(Nc2ccnc3cc(Cl)ccc23)ccc1O
ΔTm (Nuclear receptor subfamily 4 group A member 2; thermal stability, DSF; 100 µM): -0.09 °C

C1=C/COCc2cc(ccc2OCCN2CCCC2)Nc2nccc(n2)-c2cccc(c2)COC/1
remaining binding (Cyclin-dependent kinase-like 1 (CDKL1, Homo sapiens, UniProt Q00532); binding; 0.1 µM): 89%

O=C(O)CCc1nc(-c2ccccc2)c(-c2ccccc2)o1
ΔTm (Nuclear receptor subfamily 4 group A member 2; thermal stability, DSF; 100 µM): -0.6 °C

CC(C)OC(=O)[C@H](Cc1c[nH]c2ccccc12)NC(=O)COc1ccc(F)cc1
inhibition (P2RY14; cAMP, antagonist; HEK293; 0.1 µM): 12.1%

C#Cc1cnc(Nc2ccnc(CO)c2)nc1Nc1ccccc1S(C)(=O)=NC#N (stereo not shown)
remaining activity (Interleukin-1 receptor-associated kinase 4 (IRAK4, Homo sapiens, UniProt Q9NWZ3); enzyme activity, inhibitor, radiometric; 1 µM): 1.36%

COc1ccc(OCC(=O)N[C@@H](Cc2c[nH]c3ccccc23)C(=O)OC(C)C)cc1
inhibition (P2RY14; cAMP, antagonist; HEK293; 0.1 µM): 85.6%

CCCCC(=O)Nc1ccc(-c2ccc3ncn(CCC)c(=O)c3c2)cn1
remaining binding (Calcium-dependent protein kinase 1 (CDPK1, Plasmodium falciparum, UniProt P62344); binding, competition with immobilised ligand; 0.5 µM): 100%

C=C1C(=O)O[C@@H]2C[C@@]3(C)CCCC(=C)[C@@H]3C[C@H]12
ΔTm (Nuclear receptor subfamily 4 group A member 2; thermal stability, DSF; 100 µM): -0.65 °C

Cc1ccc(OCC(=O)N[C@@H](Cc2c[nH]c3ccccc23)C(=O)OC(C)C)cc1
inhibition (P2RY14; cAMP, antagonist; HEK293; 0.1 µM): 110%

Cc1cc(O)c(-c2ccc([C@@H](C)CN(C)C)cc2)c2c1[nH]c(=O)c1sccc12
inhibition (Mitogen-activated protein kinase kinase kinase 1 (MAP3K1, Homo sapiens, UniProt Q13233); enzyme activity, inhibitor; 0.1 µM): 4.39%

CC[C@H](C)C(=O)O[C@H]1C[C@H](O)C=C2C=C[C@H](C)[C@H](CC[C@@H](O)C[C@@H](O)CC(=O)O)[C@H]21
ΔTm (Nuclear receptor subfamily 4 group A member 2; thermal stability, DSF; 100 µM): -0.15 °C

O=C(N[C@@H](Cc1c[nH]c2ccccc12)C(=O)O)c1c[nH]c2ccccc12
inhibition (P2RY14; cAMP, antagonist; HEK293; 0.1 µM): 36.7%
